Assay results published in ChEMBL document CHEMBL1139031, “Synthesis and insecticidal activity of fluorinated 2-(2,6-dichloro-4-trifluoromethylphenyl)-2,4,5,6-tetrahydrocyclopentapyrazoles” (Bioorg Med Chem Lett, 2006).

Key:
[1] = test system: Ctenocephalides felis; assay: Insecticidal activity against ARC sensitive homozygous alanine A/A flea at 100 mM by contact assay; format: functional
Outline: (§1)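 Contact vial assay with cat fleas of the cyclodiene-resistant homozygous serine (CO) or sensitive homozygous alanine (ARC) strain. Compound in DMSO was dried onto a glass-fiber disk for 24–48 h, and a DMSO-only disk was the control. Twenty newly emerged fleas, sedated at 0–4 °C, were sealed in each vial and held in the dark. Dead fleas were counted after 24 h, and percentage mortality was calculated.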

[2] = biological target: T1, GABA receptor subunit (Musca domestica, UniProt Q75NA5); assay: Displacement of [3H]EBOB from housefly neuronal membrane GABA receptor
T1 sequence (Q75NA5 whole entry): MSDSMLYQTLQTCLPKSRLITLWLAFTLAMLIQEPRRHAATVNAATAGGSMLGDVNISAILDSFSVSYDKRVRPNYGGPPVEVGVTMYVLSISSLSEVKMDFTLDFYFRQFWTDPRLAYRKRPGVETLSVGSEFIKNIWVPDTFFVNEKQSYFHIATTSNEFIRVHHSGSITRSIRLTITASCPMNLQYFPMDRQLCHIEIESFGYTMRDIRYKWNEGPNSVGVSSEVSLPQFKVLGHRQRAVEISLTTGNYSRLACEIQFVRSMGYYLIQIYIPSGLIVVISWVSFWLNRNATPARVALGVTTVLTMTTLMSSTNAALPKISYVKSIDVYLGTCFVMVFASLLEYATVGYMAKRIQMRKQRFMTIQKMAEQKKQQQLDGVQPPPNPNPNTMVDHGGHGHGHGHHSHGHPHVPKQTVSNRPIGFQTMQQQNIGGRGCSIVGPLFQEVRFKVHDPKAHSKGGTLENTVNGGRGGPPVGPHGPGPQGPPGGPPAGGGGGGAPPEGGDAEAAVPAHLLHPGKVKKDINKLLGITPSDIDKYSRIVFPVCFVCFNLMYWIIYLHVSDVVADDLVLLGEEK
Outline: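 Housefly neuronal membranes (0.5–1.0 mg/mL in added buffer) with 5.2 nM [3H]EBOB in ice-cold 10 mM phosphate, 300 mM NaCl, pH 7.5; DMSO compound solutions. Incubated 45 min at 24 °C, then filtered on polyethylenimine-soaked glass fiber; bound radioactivity counted. Membrane-free wells served as controls. Actives were retested at 24–48 final concentrations, and IC50 was taken at 50% of maximal inhibition.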

[3] = Selectivity for housefly GABA receptor over mouse GABA receptor
[4] = test system: Ctenocephalides felis; assay: Insecticidal activity against cyclodiene resistant allele-homozygous serine S/S flea by contact assay; format: functional; outline: as §1
[5] = biological target: GABA-A receptor; anion channel; assay: Binding affinity to mouse brain GABA receptor
Outline: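 Displacement of [3H]EBOB (5.2 nM, 38 Ci/mmol) from neuronal membranes (0.5–1.0 mg/mL), housefly or mouse brain, in ice-cold 10 mM phosphate, 300 mM NaCl, pH 7.5. Compound added from DMSO. Membrane-free wells served as controls. Incubated 45 min at 24 °C, then filtered on polyethylenimine-soaked glass fiber and bound radioactivity counted. IC50 (50% of maximal inhibition) taken from 24–48 concentrations.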

[6] = test system: Ctenocephalides felis; assay: Insecticidal activity against heterozygous S/A flea by contact assay; format: functional
[7] = test system: Musca domestica; assay: Insecticidal activity against housefly at 100 mM by contact assay; format: functional; conditions: for LC50: Musca domestica, read-out: LD50 (the source's name)
Outline: (§2)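 Newly emerged houseflies were CO2-sedated and fed 10% sucrose for 2–4 h. Compound in DMSO with isopropanol was rolled to coat glass tubes and air-dried for 24–48 h, with a DMSO-only control. Twenty flies, sedated by refrigeration at 0–4 °C, were placed in each tube. Healthy, moribund and dead flies were counted after 24 h.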

[8] = test system: Ctenocephalides felis; assay: Insecticidal activity against cyclodiene resistant allele-homozygous serine S/S flea at 100 mM by contact assay; format: functional; outline: as §1
[9] = test system: Musca domestica; assay: Insecticidal activity against housefly by contact assay; format: functional; set-up: concentration or dose not given beside the values; outline: as §2
[10] = species on record: Mus musculus; assay: Clearance in mouse; format: ADME, organism-based; conditions: in vitro
[11] = (§3) Half life in mouse liver microsome; format: ADME; conditions: liver microsomes
[12] = species on record: Canis familiaris; assay: (§4) Half life in dog liver microsome; format: ADME, Canis lupus familiaris; conditions: microsomes
[13] = species on record: Canis familiaris; assay: Clearance in dog; format: ADME, organism-based, Canis lupus familiaris; conditions: in vitro
[14] = species on record: Mus musculus; assay: as §3; format: ADME; conditions: microsomes
[15] = as §4; format: ADME, Canis lupus familiaris; conditions: liver microsomes
[16] = read-out: LD50 (the source's name)

| SMILES | Activity [1] [%] | IC50 [2] [µM] | selectivity ratio [3] | IC50 [5] [µM] | Activity [8] [%] | Activity [9] [%] | LC50 [4, 16] [µM] | further results |
| --- | --- | --- | --- | --- | --- | --- | --- | --- |
| CC1CCc2nn(-c3c(Cl)cc(C(F)(F)F)cc3Cl)cc21 (stereo unspecified) | 100 | 0.03 | 126 | 3.8 | – | – | – | LC50 ([4]; read-out: LC50): 10000 µM; LC50 [6]: 3000 µM; Activity [7]: 10% |
| FC(F)(F)c1cc(Cl)c(-n2cc3c(n2)C(F)(F)CC3(F)F)c(Cl)c1 | 100 | 0.074 | 4 | 0.3 | 60.7 | 93.9 | – | – |
| FC1CCc2nn(-c3c(Cl)cc(C(F)(F)F)cc3Cl)cc21 (stereo unspecified) | – | 1.7 | > 5 | > 10 | 36 | 7 | – | – |
| FC(F)(F)c1cc(Cl)c(-n2cc3c(n2)C(F)(F)CC3)c(Cl)c1 | 100 | – | – | 2.8 | – | – | 15000 | – |
| O=C1c2cn(-c3c(Cl)cc(C(F)(F)F)cc3Cl)nc2CC1F (stereo unspecified) | 95.4 | 0.32 | 10 | 3.2 | 10.8 | 57.5 | – | – |
| FC(F)(F)c1cc(Cl)c(-n2cc3c(n2)CCC3(F)F)c(Cl)c1 | 100 | > 0.1 | < 10 | 1 | – | – | 1000 | LC50 [7]: 88000 µM |
| FC(F)(F)c1cc(Cl)c(-n2cc3c(n2)CCC3)c(Cl)c1 | 100 | – | 19 | 1.6 | – | – | – | LC50 ([4]; read-out: LC50): 8000 µM; LC50 [6]: 7000 µM; Activity [7]: 30% |
| FC1c2nn(-c3c(Cl)cc(C(F)(F)F)cc3Cl)cc2C(F)(F)C1F (stereo unspecified) | 100 | – | – | 0.175 | – | – | < 500 | LC50 [7]: 400 µM |
| COC1(C)c2cn(-c3c(Cl)cc(C(F)(F)F)cc3Cl)nc2CC1F (stereo unspecified) | 100 | 0.1 | 120 | 12 | – | – | 1800 | CL [10]: 34.1 pmol/min/mg; half-life [11]: 2.42 h; T1/2 [12]: Stable; CL [13]: Stable |
| O=C1CCc2nn(-c3c(Cl)cc(C(F)(F)F)cc3Cl)cc21 | 16.5 | 0.47 | 42 | 20 | – | – | – | LC50 [7]: 81000 µM |
| COC1CC(F)(F)c2nn(-c3c(Cl)cc(C(F)(F)F)cc3Cl)cc21 (stereo unspecified) | 100 | – | – | 3.7 | 3 | 22 | – | – |
| FC1CCc2cn(-c3c(Cl)cc(C(F)(F)F)cc3Cl)nc21 (stereo unspecified) | 95 | 0.29 | 10 | 2.9 | – | 85 | 11000 | – |
| O=C1CC(F)(F)c2nn(-c3c(Cl)cc(C(F)(F)F)cc3Cl)cc21 | 40 | – | – | – | 1 | 6 | – | – |
| FC1Cc2cn(-c3c(Cl)cc(C(F)(F)F)cc3Cl)nc2C1F (stereo unspecified) | 100 | 0.2 | 5 | 1 | – | – | – | CL [10]: 255.1 pmol/min/mg; half-life [11]: 0.373 h; T1/2 [12]: Stable; CL [13]: Stable; LC50 [7]: 79000 µM |
| O=C1c2cn(-c3c(Cl)cc(C(F)(F)F)cc3Cl)nc2CC1(F)F | 40 | – | – | – | 1 | 6 | – | – |
| CC1(F)CC(F)(F)c2nn(-c3c(Cl)cc(C(F)(F)F)cc3Cl)cc21 (stereo unspecified) | 100 | – | – | > 10 | 3 | 16.7 | – | – |
| FC1Cc2nn(-c3c(Cl)cc(C(F)(F)F)cc3Cl)cc2C1(F)F (stereo unspecified) | 100 | < 0.1 | > 10 | 1 | – | 100 | 1000 | CL [10]: 109.2 pmol/min/mg; half-life [11]: 1.08 h; T1/2 [12]: Stable; CL [13]: Stable |
| FC(F)(F)c1cc(Cl)c(-n2cc3c(n2)CC(F)(F)C3(F)F)c(Cl)c1 | 100 | < 0.1 | > 0.5 | 0.05 | – | – | < 500 | – |
| CC1(O)c2cn(-c3c(Cl)cc(C(F)(F)F)cc3Cl)nc2CC1(F)F (stereo unspecified) | 100 | – | 23 | 2.3 | – | 72 | 10000 | CL [10]: Stable; T1/2 [14]: Stable; half-life [15]: 8.45 h; CL [13]: 296.9 pmol/min/mg |
| CC1(O)c2cn(-c3c(Cl)cc(C(F)(F)F)cc3Cl)nc2C(F)C1F (stereo unspecified) | 100 | – | > 28 | > 10 | – | 100 | 5000 | – |
| FC1(F)Cc2cn(-c3c(Cl)cc(C(F)(F)F)cc3Cl)nc2C1 | 100 | 0.2 | 1 | 0.175 | – | 87.9 | 2000 | – |
